Screens as filed in PubChem.
PMI activator = increases human mannose-6-phosphate isomerase activity; 0.005% of 190,000 active; P34949; purified human PMI, coupled resazurin fluorescence, 20 min; active compounds read high; 1 = vehicle control, 0 substrate-free wells; activation factor at 20 µM;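 active = activation factor of 2 or more at 20 µM, relative to plate controls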
Rad51 HR inh = blocks human Rad51 in homologous recombination; Q06609; hRad51 DNA strand exchange, fluorescence dequenching; inhibition, % at 10 µM; 0.085% of 200,000 active;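 active = inhibition above 40% at the single screening dose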;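 also: 0% = DMSO control wells and 100% = blanks with heterologous ssDNA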
Target sequence (Q06609 whole entry, looked up): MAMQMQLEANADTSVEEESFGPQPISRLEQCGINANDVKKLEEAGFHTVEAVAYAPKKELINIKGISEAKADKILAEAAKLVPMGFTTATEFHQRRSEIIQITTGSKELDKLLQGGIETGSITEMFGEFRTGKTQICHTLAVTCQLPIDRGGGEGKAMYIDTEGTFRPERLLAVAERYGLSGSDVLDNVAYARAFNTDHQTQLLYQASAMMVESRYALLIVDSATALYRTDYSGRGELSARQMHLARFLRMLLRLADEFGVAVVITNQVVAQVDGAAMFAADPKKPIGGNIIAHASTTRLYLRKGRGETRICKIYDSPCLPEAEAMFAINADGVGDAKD
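Test system: preformed human Rad51 ssDNA filaments. Compound dosing: single dose, 10 µM final compound. Incubation: filaments 15 min 37 °C, then compound 30 min. Technique: FRET fluorescence dequenching, excitation 485 nm, emission 520 nm. Read-out basis: percent inhibition from fluorescence, normalised to plate control and blank means. Benchmarks: plate controls and plate blanks.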
PMI act hi M6P = increases human PMI activity with near-saturating mannose 6-phosphate | P34949 | coupled PMI enzyme assay, resazurin fluorescence, 20 min; active compounds read high; 1 = untreated enzyme, 0 = substrate-free blank | activation factor at 20 µM | 0.34% of 190,000 active | AID 1216;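 active = activation factor of 2 or more at 20 µM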
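Test system: human PMI in coupled enzyme assay; Input: PMI at 15 ng/mL final; Medium: HEPES buffer, pH 7.4; Schedule: 20 min incubation at room temperature; Technique: resorufin fluorescence at Ex 544/Em 590 nm; Compound: 20 µM single dose; Probe or stimulus: Near-saturating mannose-6-phosphate, 1.0 mM.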
HMGR II inh = inhibitors of class II HMG-CoA reductase from Enterococcus faecalis | purified E. faecalis HMGR, NADPH absorbance 340 nm kinetic | inhibition, % at 10 µM | 0.41% of 190,000 active | AID 1066;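 active = inhibition above a set limit, the median over all tested compounds plus 3 SD, cut at about 9.5% in these data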;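 also: enzyme runs in reverse so mevalonate oxidation gives rising NADPH absorbance; 0% = complete reaction with DMSO and 100% = background rate lacking mevalonate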
Calpain2 inh = calpain II (pig) inhibition | 0.37% of 220,000 active | inhibition, % at 16 µM | purified calpain II, fluorogenic peptide substrate, 30 min;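 active = inhibition above about 50%, limit read from the data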
The depositor's hits bear a star. The list is not random: actives were taken first. Their share in the collection is about 1.1%.

How did CC(=O)C(Cc1cnc(Cl)s1)(Cc1cnc(Cl)s1)C(C)=O do in these assays?
PMI activator: 1.2; Rad51 HR inh: 0; PMI act hi M6P: 1.5; HMGR II inh: -2; Calpain2 inh: 29

How did Cc1cc2ncn(-c3ncnc4sc5c(c34)CCC(C)C5)c2cc1C (stereo not given) do in these assays?
PMI activator: 1; PMI act hi M6P: 1; HMGR II inh: -2; Calpain2 inh: 66*

What do the screens show for `Cc1ccc(S(=O)(=O)N2CCCC(C(=O)NCc3ccco3)C2)cc1Cl` (stereo not given)?
PMI activator: 1; Rad51 HR inh: 2; PMI act hi M6P: 1.1; HMGR II inh: 13*; Calpain2 inh: 0

Results for COCCN(C(=S)Nc1ccc(Cl)cc1OC)C1CCN(C(C)=O)CC1 ?
Rad51 HR inh: 6; Calpain2 inh: -8

How did Cc1cc2ncn(-c3ncnc4sc5c(c34)CCCC5)c2cc1C do in these assays?
PMI activator: 0.9; Rad51 HR inh: -4; PMI act hi M6P: 1; HMGR II inh: 0; Calpain2 inh: 9

What do the screens show for `Cc1cc(-c2cc(C(=O)NCc3ccccc3)on2)nc(NCC2CC2)n1`?
Rad51 HR inh: 0; Calpain2 inh: -3

How did CC(C)(C)NCC(O)(c1ccc(Cl)cc1)c1ccc(Cl)cc1 do in these assays?
PMI activator: 1.1; Rad51 HR inh: 6; PMI act hi M6P: 1.1; HMGR II inh: -2; Calpain2 inh: 16

Results for CCC(=O)Nc1nc(=S)ss1 ?
PMI activator: 0.7; Rad51 HR inh: 62*; PMI act hi M6P: 1; HMGR II inh: -5; Calpain2 inh: 3

How did C/C(CCN1CCc2nc(-c3ccccc3)c(-c3ccccc3)cc2C1)=N\O[C@@H](C)c1cn([C@H](CO)Cc2ccccc2)nn1 do in these assays?
PMI activator: 1.2; PMI act hi M6P: 1.1; HMGR II inh: 10.0*; Calpain2 inh: -65

How did COC(=O)CNC(=O)c1sc2ncn(CC(=O)Nc3ccc(C)c(Cl)c3)c(=O)c2c1C do in these assays?
PMI activator: 1; Rad51 HR inh: -26; PMI act hi M6P: 1; HMGR II inh: 0; Calpain2 inh: 52*

How did O=C(N/N=C/c1cc(Cl)cc([N+](=O)[O-])c1O)C1CC1 do in these assays?
Rad51 HR inh: 10; Calpain2 inh: 0

Results for O=c1[nH]c(Cc2ccccc2)nc2scc(-c3ccccc3)c12 ?
PMI activator: 1.1; Rad51 HR inh: 5; PMI act hi M6P: 1.1; HMGR II inh: 3; Calpain2 inh: -9

How did CCOC(=O)C(=NC(C)CC)NNc1cccc(C(F)(F)F)c1 (stereo not given) do in these assays?
PMI activator: 1.3; Rad51 HR inh: 20; PMI act hi M6P: 1.5; HMGR II inh: -4; Calpain2 inh: 17

What do the screens show for `CCC1CCCCN1S(=O)(=O)c1ccc(NC(=O)c2cccs2)cc1` (stereo not given)?
PMI activator: 0.9; Rad51 HR inh: -2; PMI act hi M6P: 0.9; HMGR II inh: 11*; Calpain2 inh: 24

Results for CCC(=O)NS(=O)(=O)c1ccc(-c2c(-c3ccccc3)noc2C)cc1 ?
Rad51 HR inh: 1

Results for CCOC(=O)C1=C(C)NC(=S)NC1/C=C/c1ccccc1 (stereo not given) ?
PMI activator: 0.9; Rad51 HR inh: 4; PMI act hi M6P: 1; HMGR II inh: -3; Calpain2 inh: 18

Results for CC(=O)c1ccc(OCCCC(=O)NCC(c2ccco2)N(C)C)cc1 (stereo not given) ?
PMI activator: 1.1; Rad51 HR inh: 4; PMI act hi M6P: 0.9; HMGR II inh: -2; Calpain2 inh: -20

Results for CCOC(=O)C(=NC1CCS(=O)(=O)C1)NNc1ccc(Br)cc1 (stereo not given) ?
PMI activator: 1.6; Rad51 HR inh: -7; PMI act hi M6P: 2.4*; HMGR II inh: -3; Calpain2 inh: 3

Results for O=C(Nc1ccc(Cl)cc1)NC1CCCCC1Cc1ccco1 (stereo not given) ?
PMI activator: 0.9; Rad51 HR inh: -2; PMI act hi M6P: 0.9; HMGR II inh: -6; Calpain2 inh: 53*

How did Cc1ccc(C(=O)c2c(C)oc3c2C(=O)C(=O)c2ccccc2-3)cc1 do in these assays?
PMI activator: 0.3; Rad51 HR inh: 9; PMI act hi M6P: 0.3; HMGR II inh: -7; Calpain2 inh: 26

What do the screens show for `COc1ccc(C(=O)c2c(C(F)(F)F)oc3c2C(=O)c2ccccc2C3=O)cc1`?
PMI activator: 1.5; Rad51 HR inh: 10; PMI act hi M6P: 2*; HMGR II inh: 2; Calpain2 inh: 13

What do the screens show for `Clc1ccccc1-c1nnc2sc(-c3ccncc3)nn12`?
PMI activator: 1; Rad51 HR inh: -4; PMI act hi M6P: 0.9; HMGR II inh: -1; Calpain2 inh: 13

What do the screens show for `NNC(=O)CS(=O)(=O)c1ccc(Cl)cc1`?
Rad51 HR inh: 14; Calpain2 inh: 2

Results for CC1CN(C(=O)CSc2nnc(-c3ccc(Cl)cc3)n2C)CC(C)O1 (stereo not given) ?
PMI activator: 0.9; Rad51 HR inh: 4; PMI act hi M6P: 1; HMGR II inh: 12*; Calpain2 inh: -8

How did CCOC(=O)c1nc2cc3n(c(CC(C)C)c-2c1C)CC(C)=C3C do in these assays?
PMI activator: 1.8; Rad51 HR inh: 7; PMI act hi M6P: 2.4*; HMGR II inh: -8; Calpain2 inh: -284

How did COc1ccccc1CN1C[C@@H]2C[C@@H](c3cccc(C)c3)N3CCC[C@@]23C1=O do in these assays?
PMI activator: 0.9; PMI act hi M6P: 0.9; HMGR II inh: 1; Calpain2 inh: -28

What do the screens show for `CCOc1ccc(Nc2nnc(SCc3nc4ccccc4c(=O)[nH]3)s2)cc1`?
Rad51 HR inh: -16; Calpain2 inh: 52*

How did CCOC(=O)c1ccc(NC(=O)Cn2c(-c3nonc3N)nc3ccccc32)cc1 do in these assays?
PMI activator: 0.9; Rad51 HR inh: -4; PMI act hi M6P: 0.9; HMGR II inh: -3; Calpain2 inh: 59*

How did COc1ccc(CNc2nc3c(c(=O)n(Cc4ccc(Br)cc4)c(=O)n3C)n2C)cc1 do in these assays?
PMI activator: 0.9; Rad51 HR inh: -6; PMI act hi M6P: 1; HMGR II inh: -3; Calpain2 inh: 89*

Results for CCC(=O)Nc1cc(=O)[nH]c2nc(-c3ccc(Cl)cc3)nn12 ?
Rad51 HR inh: 9; Calpain2 inh: 17

What do the screens show for `CCOC(=O)C(=NC(C)CC)NNc1ccc(Br)cc1` (stereo not given)?
PMI activator: 1.6; PMI act hi M6P: 2.7*; HMGR II inh: -3; Calpain2 inh: 12
